We go through 2 proteins from ChEMBL document CHEMBL1629653, “CMY-31 and CMY-36 cephalosporinases encoded by ColE1-like plasmids” (Antimicrob Agents Chemother, 2009).

In general, Km refers to the substrate concentration at which the rate is half of its maximum. Usually kcat stands for the number of substrate molecules converted per active site and unit of time at saturation. By kcat/Km is commonly meant the turnover number divided by the Michaelis constant.

Substrate in series [1]: O=C(Cc1cccs1)N[C@@H]1C(=O)N2C(C(=O)[O-])=C(C[n+]3ccccc3)CS[C@H]12
Briefly: (§1) Activity of Klebsiella pneumoniae HP205 cephalosporinase CMY-36 by spectrophotometry. In a few lines:
(§2)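 CMY β-lactamases purified from sonicated, ultracentrifuge-clarified extracts of E. coli DH5α clones (pB-cmy36, pB-cmy2) by Q- then S-Sepharose ion exchange (>90% pure by SDS-PAGE); steady-state hydrolysis kinetics measured spectrophotometrically, CMY-2 run in parallel.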

Substrate in series [2]: O=C(Cc1cccs1)N[C@@H]1C(=O)N2C(C(=O)O)=C(/C=C/c3ccc([N+](=O)[O-])cc3[N+](=O)[O-])CS[C@H]12
The description is as §1. Summed up:
as §2

Substrate in series [3]: CC1(C)S[C@@H]2[C@H](NC(=O)Cc3ccccc3)C(=O)N2[C@H]1C(=O)O
Described as §1. In a few lines:
as §2

Substrate in series [4]: CO/N=C(\C(=O)N[C@@H]1C(=O)N2C(C(=O)O)=C(COC(C)=O)CS[C@H]12)c1csc(N)n1
The description is as §1. In a few lines:
as §2

Substrate in series [5]: O=C(Cc1cccs1)N[C@@H]1C(=O)N2C(C(=O)[O-])=C(C[n+]3ccccc3)CS[C@H]12
Put plainly: (§3) Ratio of Kcat to Km for Klebsiella pneumoniae cephalosporinase CMY-36 by spectrophotometry. Summed up:
as §2

Substrate in series [6]: O=C(Cc1cccs1)N[C@@H]1C(=O)N2C(C(=O)O)=C(/C=C/c3ccc([N+](=O)[O-])cc3[N+](=O)[O-])CS[C@H]12
Described as §3. In a few lines: as §2

Substrate in series [7]: CC1(C)S[C@@H]2[C@H](NC(=O)Cc3ccccc3)C(=O)N2[C@H]1C(=O)O
Described as §3. Summed up:
as §2

Substrate in series [8]: O=C(Cc1cccs1)N[C@@H]1C(=O)N2C(C(=O)[O-])=C(C[n+]3ccccc3)CS[C@H]12
The following applies: Salmonella enterica subsp. enterica serovar Newport; AM17274.

Substrate in series [9]: O=C(Cc1cccs1)N[C@@H]1C(=O)N2C(C(=O)O)=C(/C=C/c3ccc([N+](=O)[O-])cc3[N+](=O)[O-])CS[C@H]12
The following applies: Salmonella enterica subsp. enterica serovar Newport; AM17274.

Substrate in series [10]: CC1(C)S[C@@H]2[C@H](NC(=O)Cc3ccccc3)C(=O)N2[C@H]1C(=O)O
The settings on record: Salmonella enterica subsp. enterica serovar Newport; AM17274.

Substrate in series [11]: CO/N=C(\C(=O)N[C@@H]1C(=O)N2C(C(=O)O)=C(COC(C)=O)CS[C@H]12)c1csc(N)n1
The following applies: Salmonella enterica subsp. enterica serovar Newport; AM17274.

Substrate in series [12]: O=C(Cc1cccs1)N[C@@H]1C(=O)N2C(C(=O)[O-])=C(C[n+]3ccccc3)CS[C@H]12
The following applies: Salmonella enterica subsp. enterica serovar Newport; AM17274. This is another data set of the same source.

Substrate in series [13]: O=C(Cc1cccs1)N[C@@H]1C(=O)N2C(C(=O)O)=C(/C=C/c3ccc([N+](=O)[O-])cc3[N+](=O)[O-])CS[C@H]12
The following applies: Salmonella enterica subsp. enterica serovar Newport; AM17274. This is another data set of the same source.

Substrate in series [14]: CC1(C)S[C@@H]2[C@H](NC(=O)Cc3ccccc3)C(=O)N2[C@H]1C(=O)O
The settings on record: Salmonella enterica subsp. enterica serovar Newport; AM17274. The source holds these as a separate data set.

B1: Class C beta-lactamase CMY-36 (Klebsiella pneumoniae), Q48435 (protein)
chain: MMKKSLCCALLLTASFSTFAAAKTEQQIADIVNRTITPLMQEQAIPGMAVAVIYQGKPYYFTWGKADIANNHPVTQQTLFELGSVSKTFNGVLGGDCIARGEIKLSDPVTKYWPELTGKQWQGIRLLHLATYTAGGLPLQIPDDVRDKAALLHFYQNWQPQWTPGAKRLYANSSIGLFGALAVKPSGMSYEEAMTRRVLQPLKLAHTWITVPENEQKDYAWGYREGKPVHVSPGQLDAEAYGVKSSVIDMARWVQANMDASHVQEKTLQQGIALAQSRYWRIGDMYQGLGWEMLNWPLKADSIINGSDSKVALAALPAVEVNPPAPAVKASWVHKTGSTGGFGSYVAFVPEKNLGIVMLANKSYPNPVRVEAAWRILEKLQ
On to B1, for which the Km in series [1] was 150 µM; in series [2] it was 7.3 µM; in [3], 0.3 µM. Besides, the kcat was 360 s⁻¹ in series [1], 910 s⁻¹ in [2], 9.1 s⁻¹ in series [3] and below 0.01 s⁻¹ in series [4]. Also, the specificity constant (kcat/Km) in series [5] was determined as 2.4e+06 M⁻¹ s⁻¹; in series [6], 1.25e+08 M⁻¹ s⁻¹; in [7] it was 3.03e+07 M⁻¹ s⁻¹.

B2: Efflux transporter (Salmonella newport), Q3S5C3 (protein)
chain: MSWIVLLIAGLLEVVWAIGLKYTHGFTRLTPSIITIAAMIVSIAMLSWAMRTLPVGTAYAVWTGIGAVGAAITGILLLGESASPARLLSLGLIVAGIIGLKLSTH
Consider B2, for which the catalytic constant (kcat) in series [8] is 310 s⁻¹; in series [9] it was 960 s⁻¹; in series [10] it was 7.7 s⁻¹; in series [11] it was below 0.01 s⁻¹. Further, the Km in [9] was determined as 10 µM; in [10] it was 0.3 µM. The kcat/Km was found to be 2.1e+06 M⁻¹ s⁻¹ in series [12], 9.6e+07 M⁻¹ s⁻¹ in [13] and 2.57e+07 M⁻¹ s⁻¹ in [14].
